Results of several laboratories.
Protocols differ between the studies behind these lines.
Target: Phosphatidylinositol 5-phosphate 4-kinase type-2 beta (PIP4K2B, Homo sapiens, UniProt P78356)
Sequence (P78356 1-416, as in one of the studies): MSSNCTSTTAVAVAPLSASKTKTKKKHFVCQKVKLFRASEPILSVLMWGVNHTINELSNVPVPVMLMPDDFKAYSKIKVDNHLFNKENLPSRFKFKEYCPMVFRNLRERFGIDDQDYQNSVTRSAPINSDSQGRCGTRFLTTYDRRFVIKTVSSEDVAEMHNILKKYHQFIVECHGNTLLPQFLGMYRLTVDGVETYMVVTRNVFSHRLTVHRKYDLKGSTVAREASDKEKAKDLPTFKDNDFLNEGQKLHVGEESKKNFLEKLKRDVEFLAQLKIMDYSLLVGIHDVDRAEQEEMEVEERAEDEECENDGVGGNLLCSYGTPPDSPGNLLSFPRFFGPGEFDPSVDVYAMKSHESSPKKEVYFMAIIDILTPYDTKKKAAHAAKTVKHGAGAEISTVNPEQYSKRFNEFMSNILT

SMILES	assay	setting	remaining binding [%]
F[C@@H]1CCN(c2nccc(-c3cnn4ncccc34)n2)C1	binding	1 µM	79
CNCc1ccccc1-c1csc([C@H](C)Nc2nc(C)nc3cc(OC)c(OC)cc23)c1	cell-free assay, competition with immobilised ligand	1 µM	100
Nc1ncc2c(n1)-c1c([nH]c3ccc(C#CC4CC4)cc13)CCCC2	binding, competition with immobilised ligand	1 µM	86
Cc1cnc(Nc2ccc(C(=O)N3CCC(N4CCCC4)CC3)cc2)nc1-c1cc2ccccc2s1	binding, competition with immobilised ligand	1 µM	8.8
Cn1nc(C(F)(F)F)cc1-c1cnc(N2CCc3cc(S(=O)(=O)Nc4c(F)cc(Cl)cc4F)cc(N4CCCC4=O)c32)nc1	cell-free assay, competition with immobilised ligand	1 µM	100
c1cnn2ncc(-c3ccnc(N4CCC45COC5)n3)c2c1	binding	1 µM	58
C=CC(=O)N1CCC(C(=O)NCC(=O)N2CCN(c3nc(-c4cnc(N)nc4C(F)F)nc(N4CCOCC4)n3)CC2)CC1	binding, competition with immobilised ligand	1 µM	99
Cc1cnn2ncc(-c3ccnc(N(C)C)n3)c2c1	binding	1 µM	47
COc1cc(Nc2nccc(-c3cnn4nc(OC)ccc34)n2)cc(C(F)(F)F)c1	binding, competition with immobilised ligand	1 µM	50
CCOCCn1cc(C(=O)Nc2ccc(-n3nc(-c4cccnc4)cc3C(F)(F)F)cn2)ccc1=O	cell-free assay, competition with immobilised ligand	1 µM	68
CNC(=O)[C@@H]1CC[C@@H](n2c(-c3ccc4cnccc4c3)nc3ccc(C(=O)NCc4cccc(C(N)=O)c4)cc32)C1	binding, competition with immobilised ligand	1 µM	99
CN(C)c1nccc(-c2cnn3ncccc23)n1	binding	1 µM	100
Cc1c(NC(=O)c2cc(C(N)=O)nc3cc(F)ccc23)c(C(F)(F)F)nn1Cc1ccc(C#N)cc1	cell-free assay, competition with immobilised ligand	1 µM	88
CN(C)c1nccc(-c2cnc3ncccn23)n1	binding	1 µM	100
C[C@@H](c1ccc(-n2cnc3c(N)ncnc32)cc1)N1CCc2nn(C)c(Cc3ccccc3)c2C1=O	binding, competition with immobilised ligand	0.1 µM	69
COc1cnc(Nc2cccc(S(N)(=O)=O)c2)nc1N1CCN(c2ccccc2)CC1	binding, competition with immobilised ligand	1 µM	100
CN(CCCC(F)(F)F)c1nccc(-c2cnn3ncccc23)n1	binding	1 µM	57
C[C@@H](c1cccc(C#N)c1)n1cc(Cl)cc(C(N)=O)c1=N	cell-free assay, competition with immobilised ligand	1 µM	73
O=C(NCC1CCOCC1)c1n[nH]cc1NC(=O)c1c(F)cccc1F	binding, competition with immobilised ligand	1 µM	100
CC(=O)c1c(NS(C)(=O)=O)c2cc(-c3ccc(Cl)cc3)c(-c3ccc(Cl)cc3Cl)nc2n(C)c1=O	cell-free assay, competition with immobilised ligand	1 µM	65
O=C(NCCCN1CCOCC1)c1ccc(Nc2ncc(Cl)c(-c3ccc(Cl)s3)n2)cc1	binding, competition with immobilised ligand	1 µM	4.2
N[C@@H]1CCN(c2nccc(-c3cnn4ncccc34)n2)C1	binding	1 µM	100
C[C@@]1(Cc2ccc(C#N)cc2)C(=O)N(c2cc(Cl)cc(Cl)c2)c2ncc(C(=O)NC3(c4nc(C5CCC5)no4)CC3)n21	cell-free assay, competition with immobilised ligand	1 µM	97
O=C(c1ccc(Nc2ncc(Cl)c(-c3ccc(Cl)s3)n2)cc1)N1CCC(N2CCCC2)CC1	binding, competition with immobilised ligand	1 µM	1.9
